# Reference: ChEMBL document CHEMBL1156100, “Design and synthesis of a simplified inhibitor for XIAP-BIR3 domain” (Bioorg Med Chem Lett, 2009)
# Active and inactive are the calls of the source. The calls are words filed in the database; no cut-off is given here.
# Biological target: T1, E3 ubiquitin-protein ligase XIAP (Homo sapiens, UniProt P98170)
# Experiment: Inhibition of XIAP BIR3 domain at 10 to 100 uM by competitive fluorescence polarization binding assay relative to 1 uM BV6 control
# T1 sequence (P98170 whole entry, the tested form may be a part): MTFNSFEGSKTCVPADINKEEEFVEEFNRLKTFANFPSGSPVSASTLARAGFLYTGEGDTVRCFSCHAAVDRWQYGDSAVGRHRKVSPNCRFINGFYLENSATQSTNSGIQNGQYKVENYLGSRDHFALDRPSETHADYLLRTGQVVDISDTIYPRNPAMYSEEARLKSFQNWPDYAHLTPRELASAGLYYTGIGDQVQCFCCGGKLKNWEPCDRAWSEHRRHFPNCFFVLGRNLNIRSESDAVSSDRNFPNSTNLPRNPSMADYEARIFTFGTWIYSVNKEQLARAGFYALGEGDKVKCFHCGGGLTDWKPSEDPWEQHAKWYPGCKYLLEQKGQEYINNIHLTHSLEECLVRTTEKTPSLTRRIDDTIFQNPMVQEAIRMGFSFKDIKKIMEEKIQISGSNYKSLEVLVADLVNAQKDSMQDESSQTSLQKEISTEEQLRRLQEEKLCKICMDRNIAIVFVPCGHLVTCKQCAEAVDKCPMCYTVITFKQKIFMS
row,Activity,Structure (SMILES)
1,inactive,CN[C@@H](C)C(=O)Nc1nc2c(s1)CC[C@@H]2C(=O)NC1CCCc2ccccc21 (mixture of isomers)
2,inactive,CN[C@@H](C)C(=O)Nc1nc2c(s1)CCC2C(=O)NC1CCCc2ccccc21 (mixture of isomers)
3,Active,CN[C@@H](C)C(=O)Nc1nc2c(s1)CC[C@H]2C(=O)N[C@@H]1CCCc2ccccc21
4,inactive,CN[C@@H](C)C(=O)Nc1nc2c(s1)CC[C@H]2C(=O)N[C@H]1CCCc2ccccc21

# Biological target: T1, E3 ubiquitin-protein ligase XIAP
# Experiment: Inhibition of XIAP BIR3 domain at 100 uM by competitive fluorescence polarization binding assay
row,Structure (SMILES),Activity
1,CN[C@@H](C)C(=O)Nc1nc2c(s1)CCCCC2C(=O)NC(c1ccccc1)c1ccccc1 (stereo partly drawn),inactive
2,CN[C@@H](C)C(=O)Nc1nc2c(s1)CCCCC2C(=O)NC1CCCc2ccccc21 (stereo partly drawn),inactive

# More lines, now with the values ahead:
row,Activity,Structure (SMILES)
1,inactive,C[C@H](N)C(=O)Nc1nc2c(s1)CCCCC2C(=O)NCc1ccccc1 (stereo partly drawn)
2,inactive,CN[C@@H](C)C(=O)Nc1nc2c(s1)CCCCC2C(=O)NCc1ccccc1 (stereo partly drawn)
3,inactive,C[C@H](N)C(=O)Nc1nc2c(s1)CCCCC2C(=O)NC(c1ccccc1)c1ccccc1 (stereo partly drawn)
4,inactive,C[C@H](N)C(=O)Nc1nc2c(s1)CCCCC2C(=O)NC1CCCc2ccccc21 (stereo partly drawn)

# Biological target: T1, E3 ubiquitin-protein ligase XIAP
# Experiment: Inhibition of XIAP BIR3 domain at 10 to 100 uM by competitive fluorescence polarization binding assay
row,Structure (SMILES),Activity
1,CN[C@@H](C)C(=O)Nc1nc2c(s1)CCC2C(=O)NC1CCCc2ccccc21 (mixture of isomers),Active
2,C[C@H](N)C(=O)Nc1nc2c(s1)CCC2C(=O)NC(c1ccccc1)c1ccccc1 (stereo partly drawn),Active
3,CN[C@@H](C)C(=O)Nc1nc2c(s1)CCC2C(=O)NC(c1ccccc1)c1ccccc1 (stereo partly drawn),Active

# Second part, the molecule after the results:
row,Activity,Structure (SMILES)
1,Active,C[C@H](N)C(=O)Nc1nc2c(s1)CCC2C(=O)NC1CCCc2ccccc21 (stereo partly drawn)
2,Active,CN[C@@H](C)C(=O)Nc1nc2c(s1)CCC2C(=O)NCc1ccccc1 (stereo partly drawn)
3,Active,C[C@H](N)C(=O)Nc1nc2c(s1)CCC2C(=O)NCc1ccccc1 (stereo partly drawn)

# Biological target: T1, E3 ubiquitin-protein ligase XIAP
# Experiment: Inhibition of XIAP BIR3 domain by competitive fluorescence polarization binding assay
# In short: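 Competitive fluorescence polarization displacement assay using the XIAP BIR3 domain, with BV6 run in parallel as the reference compound. Binding affinity is expressed as Ki.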
row,Ki,Structure (SMILES)
1,37 µM,CN[C@@H](C)C(=O)Nc1nc2c(s1)CCC2C(=O)NC1CCCc2ccccc21 (mixture of isomers)
2,5.58 µM,CN[C@@H](C)C(=O)Nc1nc2c(s1)CC[C@H]2C(=O)N[C@@H]1CCCc2ccccc21
